Laboratory results: ChEMBL document CHEMBL1152877, “Studies on depigmenting activities of dihydroxyl benzamide derivatives containing adamantane moiety” (Bioorg Med Chem Lett, 2009)

What was measured:
[1] = Cytotoxicity against C57BL/6J mouse Melan-a cells assessed as cell survival at 20 uM by modified crystal violet assay; type: cell-based; details: read-out: Survival
Method in brief: (§1)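 Murine melan-a melanocytes (from C57BL/6 J mice) seeded at 2 × 10⁵ cells/ml, compound added in triplicate; medium changed daily over 4 d culture. Viability by modified crystal violet: PBS wash, 0.1% crystal violet in 10% ethanol 5 min at room temperature, four distilled-water rinses, retained dye extracted with 95% ethanol 10 min at room temperature. Reported as % survival at the stated concentration.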

Tyrosinase = target: T1, Tyrosinase (Agaricus bisporus, UniProt O42713); assay: Inhibition of mushroom tyrosinase activity after 20 mins
T1 sequence (O42713 whole entry): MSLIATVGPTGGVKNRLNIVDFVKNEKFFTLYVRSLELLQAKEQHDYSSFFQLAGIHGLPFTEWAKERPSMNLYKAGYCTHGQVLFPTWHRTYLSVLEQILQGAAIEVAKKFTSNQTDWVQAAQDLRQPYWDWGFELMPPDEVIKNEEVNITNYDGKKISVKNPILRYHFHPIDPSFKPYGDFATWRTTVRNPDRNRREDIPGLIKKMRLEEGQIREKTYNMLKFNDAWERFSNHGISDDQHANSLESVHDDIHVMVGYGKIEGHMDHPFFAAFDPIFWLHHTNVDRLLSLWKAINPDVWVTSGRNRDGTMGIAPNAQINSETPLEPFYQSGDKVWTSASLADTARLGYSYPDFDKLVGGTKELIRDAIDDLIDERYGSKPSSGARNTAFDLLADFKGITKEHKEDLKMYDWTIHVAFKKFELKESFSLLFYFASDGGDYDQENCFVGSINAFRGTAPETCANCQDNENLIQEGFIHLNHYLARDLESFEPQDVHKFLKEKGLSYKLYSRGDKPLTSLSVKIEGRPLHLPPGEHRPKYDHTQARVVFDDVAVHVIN
Method in brief: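 Mushroom tyrosinase (2100 U/ml stock in 0.05 M phosphate pH 6.5) with 1.5 mM tyrosine stock in 0.1 M phosphate buffer pH 6.5; incubated 20 min at 37 °C, read on microplate reader. IC50 = concentration inhibiting 50% of enzyme activity, from logarithmic concentration-inhibition curves, mean of three experiments.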

Melan-a = assay: Inhibition of melanin formation in C57BL/6J mouse Melan-a cells; type: functional, cell-based
Method in brief: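 Murine melan-a melanocytes (C57BL/6J origin) seeded at 2 × 10⁵ cells/ml, compounds added in triplicate; medium changed daily, 4 d culture. Cells lysed in 1 N NaOH, relative melanin read at 400 nm. IC50 from logarithmic concentration-inhibition curves, means of three experiments. Viability by crystal violet (0.1% in 10% ethanol, 5 min RT; extracted with 95% ethanol 10 min).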

[2] = Cytotoxicity against C57BL/6J mouse Melan-a cells assessed as cell survival at 50 uM by modified crystal violet assay; type: cell-based; details: read-out: Survival; method in brief: as §1
[3] = Cytotoxicity against C57BL/6J mouse Melan-a cells assessed as cell survival at 30 uM by modified crystal violet assay; type: cell-based; details: read-out: Survival; method in brief: as §1
[4] = Cytotoxicity against C57BL/6J mouse Melan-a cells assessed as cell survival at 10 uM by modified crystal violet assay
[5] = Cytotoxicity against C57BL/6J mouse Melan-a cells assessed as cell survival at 80 uM by modified crystal violet assay; type: cell-based; details: read-out: Survival; method in brief: as §1

O=C(NC12CC3CC(CC(C3)C1)C2)c1cc(O)ccc1O
viability at 20 µM [1]: 99.1%
IC50 (Tyrosinase): > 200 µM
IC50 (Melan-a): 9.82 µM

Oc1ccc(C23CC4CC(CC(C4)C2)C3)c(O)c1
viability at 20 µM [1]: 91.7%
IC50 (Tyrosinase): 0.9 µM
IC50 (Melan-a): 8.82 µM

O=C(NC12CC3CC(CC(C3)C1)C2)c1cccc(O)c1O
viability at 20 µM [1]: 96.2%
IC50 (Tyrosinase): > 200 µM
IC50 (Melan-a): 0.73 µM

O=C(NC12CC3CC(CC(C3)C1)C2)c1ccc(O)cc1O
viability at 50 µM [2]: 99.2%
IC50 (Tyrosinase): > 200 µM
IC50 (Melan-a): 34.1 µM

O=C(NC12CC3CC(CC(C3)C1)C2)c1ccc(O)c(O)c1
IC50 (Tyrosinase): > 200 µM
IC50 (Melan-a): 1.25 µM
viability at 30 µM [3]: 95.2%

Oc1ccc(O)cc1 [HYDROQUINONE]
IC50 (Tyrosinase): 9.81 µM
IC50 (Melan-a): 3.97 µM
viability at 10 µM [4]: 87.3%

CCCCc1ccc(O)cc1O [RUCINOL]
IC50 (Tyrosinase): 0.15 µM
IC50 (Melan-a): 21.6 µM
viability at 80 µM [5]: 98.2%

O=C(NC12CC3CC(CC(C3)C1)C2)c1cc(O)cc(O)c1
IC50 (Tyrosinase): > 200 µM
IC50 (Melan-a): 12.5 µM
viability at 30 µM [3]: 91.3%
